Compounds with a hit are over-represented: about 2.5% of the library has one in this group of screens.
TRPC4 PAM: allosterically enhances the mouse TRPC4 cation channel; 310,000 compounds, 0.42% hits; Q9QUQ5; AID 2227; HEK293 TRPC4beta/mu-opioid, DAMGO EC20, Fluo-4 Ca2+ flux; hits give high values; B-score at 10 µM;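 active means B-score of calcium response area above 5 SD of library B-scores, with initial fluorescence ratio within 5 SD of library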
Platelet DG rel: modulates dense granule release in human platelets | human platelet-rich plasma, SFLLRN dense granule ATP release, luminescence | inhibition, %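 (compounds screened at 7.5 µM in platelet-rich plasma)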 | AID 1663 | 300,000 compounds, 0.22% hits;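 active means mean replicate score, as percent of positive control, at or above 50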
TRPC6 act: mouse TRPC6 channel activation. HEK293-TRPC6 membrane potential dye fluorescence; hits give high values. B-score at 10 µM. 310,000 compounds, 0.13% hits;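 active means B-score of the integrated fluorescence ratio above library mean plus 3 SD, and starting fluorescence ratio within library mean plus 5 SD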;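 further: higher score means more depolarization so channel activation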
Target sequence (Q61143 whole entry, looked up): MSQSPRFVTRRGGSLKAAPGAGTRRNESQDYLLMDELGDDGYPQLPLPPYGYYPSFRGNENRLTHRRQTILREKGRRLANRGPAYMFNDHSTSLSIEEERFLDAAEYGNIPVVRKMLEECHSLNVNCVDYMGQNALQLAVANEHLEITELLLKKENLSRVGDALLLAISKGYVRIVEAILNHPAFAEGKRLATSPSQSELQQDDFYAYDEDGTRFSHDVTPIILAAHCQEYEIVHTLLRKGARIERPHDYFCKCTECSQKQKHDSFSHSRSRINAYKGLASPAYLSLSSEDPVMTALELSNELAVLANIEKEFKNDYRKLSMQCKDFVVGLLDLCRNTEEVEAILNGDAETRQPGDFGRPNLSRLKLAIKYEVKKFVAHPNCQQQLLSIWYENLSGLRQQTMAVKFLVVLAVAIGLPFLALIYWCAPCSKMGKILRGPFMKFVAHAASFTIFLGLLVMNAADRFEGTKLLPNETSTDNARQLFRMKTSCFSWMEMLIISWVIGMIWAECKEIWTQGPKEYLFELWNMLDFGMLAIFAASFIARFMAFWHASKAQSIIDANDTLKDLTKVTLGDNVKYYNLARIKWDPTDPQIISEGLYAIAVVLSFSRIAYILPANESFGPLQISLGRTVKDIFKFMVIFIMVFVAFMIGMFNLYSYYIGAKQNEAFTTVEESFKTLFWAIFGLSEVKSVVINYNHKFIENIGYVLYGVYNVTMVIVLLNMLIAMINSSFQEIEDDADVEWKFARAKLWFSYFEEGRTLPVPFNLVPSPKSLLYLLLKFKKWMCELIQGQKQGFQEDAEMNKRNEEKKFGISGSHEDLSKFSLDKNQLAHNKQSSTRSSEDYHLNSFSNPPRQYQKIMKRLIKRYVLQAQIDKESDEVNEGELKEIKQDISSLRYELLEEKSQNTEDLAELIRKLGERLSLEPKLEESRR
TRPC4 inh: blocks the mouse TRPC4 cation channel. HEK293 TRPC4beta/mu-opioid, DAMGO-evoked Fluo4 calcium flux; hits give low values. B-score at 10 µM. 300,000 compounds, 0.39% hits. AID 2247;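 active means B-score over 3 SD under the library average, no early fluorescence shift, positive overall ratio signal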
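Assay system: Stable TRPC4beta/mu-opioid receptor HEK293 cells | Reagent: DAMGO in two steps, submaximal then maximal | Compound dosing: Single concentration per test compound | Signal: Fluo4 Ca2+ flux fluorescence | Evaluation: Per-well B score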
TRPC6 inh: inhibitors of mouse TRPC6 channel; HEK293-TRPC6, membrane potential dye, ACh-evoked depolarization; hits give low values; B-score at 10 µM; 310,000 compounds, 1.1% hits; AID 2553;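 active means B-score under library mean minus 3 SD, initial fluorescence not abnormally high, positive integrated signal ratio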;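 further: B-score derived from integrated fluorescence ratio over the kinetic read; more negative B-score means stronger inhibition of depolarization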
TRPC4 agonist: opens the mouse TRPC4 cation channel; AID 2237; Q9QUQ5; HEK293 TRPC4beta/mu-opioid, Fluo4 calcium fluorescence; hits give high values; 310,000 compounds, 0.49% hits; B-score at 10 µM;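 active means B-score above 5 SD of library B-scores, and initial fluorescence ratio not above library mean plus 5 SD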;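 further: positive B-score marks a calcium rise read as TRPC4 activation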
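Technique: kinetic Fluo4 calcium fluorescence; Test system: TRPC4beta and mu-opioid receptor HEK293 stable cells; Measure: B-scored integrated calcium fluorescence ratio; Benchmarks: low control buffer alone, high control maximal DAMGO; Schedule: 45 min room-temperature Fluo4 loading, 110 s read.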
TRPC4 spec 2: second check of whether TRPC6 inhibitors also affect mouse TRPC4; HEK293 TRPC4/MOR, membrane potential dye fluorescence; channel activated by saturating DAMGO dose; AID 2776; shares compounds with TRPC6 inh; 920 compounds, 42% hits; inhibition, % at 10 µM;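 active means compounds whose fluorescence signal differed from control wells by over 3 SD, either direction, in both duplicate plates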
TRPC4 spec: tests whether TRPC6 inhibitors also affect mouse TRPC4; 920 compounds, 61% hits; AID 2777; HEK293 TRPC4/mu-opioid, membrane potential fluorescence; shares compounds with TRPC6 inh; activity change, negative = inhibition, % at 10 µM;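 active means rise or fall in signal beyond 3 SD of buffer-only wells in both replicate plates, either sign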;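 further: integrated kinetic ratio of fluorescence range over baseline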
HEK293 MPD ctr 2-1: second counter-screen for TRPC6 inhibitors: parental HEK293 cells | parental HEK293 membrane potential dye fluorescence; maximal acetylcholine challenge after compound addition | signal change vs control, % at 10 µM | shares compounds with TRPC6 inh | 920 compounds, 31% hits;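 active means membrane potential signal moving either way by over 3 SD of the maximum-effect control, in both duplicate plates, meaning non-specific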
HEK293 MPD ctr-1: parental HEK293 nonspecific activity of TRPC6 inhibitors | shares compounds with TRPC6 inh | parental HEK293 membrane potential dye fluorescence | membrane potential signal change, % at 10 µM | 920 compounds, 60% hits;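 active means membrane potential signal shifting up or down by more than 3 SD of buffer-only wells, on both duplicate plates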
HEK293 MPD ctr-2: checks TRPC6 modulator effects in parental HEK293 cells; shares compounds with TRPC6 inh; membrane potential dye fluorescence; membrane potential signal change, % at 10 µM; 2,400 compounds, 51% hits; AID 488924;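 active means membrane potential signal moves up or down beyond 5 SD from buffer-only wells, on both duplicate plates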
HEK293 MPD ctr 2-2: second check of TRPC6 modulator effects in parental HEK293 cells | shares compounds with TRPC6 inh | inhibition, % at 10 µM | 2,400 compounds, 14% hits | AID 488926 | membrane potential dye fluorescence; after compound, maximal acetylcholine stimulation;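 active means membrane potential signal drops by more than 5 SD from the mean control signal, in both duplicate plates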
TRPC4 ctr mod: tests whether TRPC6 modulators also affect mouse TRPC4. shares compounds with TRPC6 inh. HEK293 TRPC4/mu-opioid, membrane potential fluorescence. percent change from control (negative = decrease, positive = increase), % at 10 µM. 2,400 compounds, 69% hits. AID 488927;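 active means membrane potential signal moved up or down beyond 5 SD of buffer control wells, in both duplicate plates, actives on both sides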
TRPC4/MOR inh 2: mouse TRPC4 off-target activity of TRPC6 modulators, second screen; 2,400 compounds, 55% hits; inhibition, % at 10 µM; AID 488928; HEK293 TRPC4/mu-opioid, membrane potential dye fluorescence; stimulated with maximal-effect DAMGO; shares compounds with TRPC6 inh;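 active means drop in membrane potential signal beyond 5 SD of the control wells in both duplicate plates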;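 further: TRPC4 counter screen for TRPC6 hits run under conditions tuned for TRPC6 not TRPC4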
TRPC6 block conf: confirmation of mouse TRPC6 inhibitors | shares compounds with TRPC6 inh | HEK293-TRPC6, membrane potential dye, ACh-evoked depolarization | inhibition, % at 10 µM | 3,300 compounds, 43% hits | AID 488960;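 active means fluorescence ratio falls more than 5 SD below the full-stimulation control mean, in both duplicate runs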;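 further: integrated fluorescence ratio of peak minus minimum over baseline after agonist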
TRPC6 act confirm: confirmation of mouse TRPC6 activators; activation, % at 10 µM; 2,800 compounds, 11% hits; HEK293-TRPC6 membrane potential dye fluorescence, FDSS; shares compounds with TRPC6 inh;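 active means ratio signal rise beyond 5 SD above unstimulated control wells' mean, seen in both duplicate runs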
Of the large screens only hits and unclear results are named; the others gave an inactive call (follow-up assays come after a bar, where shown).

CCCCc1nc2ccccc2c(N)c1CCC (tested in a mixture with another compound)	TRPC4 inh -6, TRPC6 inh -7.63 | TRPC4 spec 2 15.0% | TRPC4 spec inactive | HEK293 MPD ctr 2-1 inactive | HEK293 MPD ctr-1 0.7% | TRPC6 block conf 59.2% | TRPC6 act confirm inactive
COc1ccccc1C1(O)CC2CCC(C1)N2S(=O)(=O)c1ccc(C(C)=O)cc1 (stereo unspecified)	none
COc1nc(N(c2ccccc2)c2ccccc2)nc(-n2ccnc2)n1	TRPC6 act 12 | HEK293 MPD ctr-2 372% | HEK293 MPD ctr 2-2 59% | TRPC4 ctr mod 64% | TRPC4/MOR inh 2 inactive | TRPC6 block conf inactive | TRPC6 act confirm 132%
Cc1ccc(C(=O)Nc2ccnc(-c3ccncc3)n2)cc1	none
COc1ccccc1/C=C/CN1CCC(Oc2ccc(C(=O)N3CCCCC3)cc2)CC1	TRPC6 inh -5.8 | HEK293 MPD ctr-2 240% | HEK293 MPD ctr 2-2 inactive | TRPC4 ctr mod 22% | TRPC4/MOR inh 2 80% | TRPC6 block conf 51%
COc1ccc(C(CCN2CCOCC2)c2c(O)cc(OC)cc2OC)cc1 (stereo unspecified)	none
COc1ccc2[nH]c3c(C)c4ccncc4c(C)c3c2c1	TRPC6 inh -6.21 | HEK293 MPD ctr-2 -159.0% | HEK293 MPD ctr 2-2 inactive | TRPC4 ctr mod -43.0% | TRPC4/MOR inh 2 33.0% | TRPC6 block conf inactive | TRPC6 act confirm inactive
COc1ccccc1NC(=O)Cc1ccc(-c2ccccc2)cc1	none
CC(Oc1ccc2c3c(c(=O)oc2c1)CCC3)C(=O)NC1CCN(Cc2ccccc2)CC1 (stereo unspecified)	TRPC6 inh -6.3 | HEK293 MPD ctr-2 inactive | HEK293 MPD ctr 2-2 inactive | TRPC4 ctr mod -14% | TRPC4/MOR inh 2 74% | TRPC6 block conf 58% | TRPC6 act confirm inactive
CCOc1ccc(Br)cc1C(=O)N/N=C/c1c[nH]c2ccccc12	none
Cc1cc(C)c2cc3c(ccn3C3OC[C@H](O)[C@H](O)[C@H]3O)cc2n1 (stereo partly specified)	TRPC6 inh -7.1 | HEK293 MPD ctr-2 inactive | HEK293 MPD ctr 2-2 inactive | TRPC4 ctr mod -68% | TRPC4/MOR inh 2 34% | TRPC6 block conf inactive | TRPC6 act confirm inactive
CCOCCCNC(=O)CCCOc1ccccc1	TRPC6 inh -5.5 | HEK293 MPD ctr-2 inactive | HEK293 MPD ctr 2-2 inactive | TRPC4 ctr mod inactive | TRPC4/MOR inh 2 inactive | TRPC6 block conf inactive | TRPC6 act confirm inactive
CSc1nsc(N/N=C/c2ccccc2)c1C#N	none
CN(C)CCNC(=O)c1sc2nc(-c3ccccc3)cc(C(F)(F)F)c2c1N	TRPC6 act 16, TRPC4 agonist 83 | HEK293 MPD ctr-2 312% | HEK293 MPD ctr 2-2 inactive | TRPC4 ctr mod 57% | TRPC4/MOR inh 2 45% | TRPC6 act confirm 144%
CNCCCOc1cccc(Oc2ccccc2)c1	TRPC4 PAM 10, TRPC6 inh -5.1 | HEK293 MPD ctr-2 100% | HEK293 MPD ctr 2-2 inactive | TRPC4 ctr mod 12% | TRPC4/MOR inh 2 35% | TRPC6 block conf 52% | TRPC6 act confirm inactive
CN(NS(=O)(=O)c1ccccc1)c1nc2ccccc2nc1C(F)(F)F	none
CCOC(=O)Nc1ccc2c(c1)N(CCCN(C)C)c1ccccc1CC2	TRPC6 inh -7.8 | TRPC4 spec 2 inactive | TRPC4 spec inactive | HEK293 MPD ctr 2-1 inactive | HEK293 MPD ctr-1 inactive | TRPC6 block conf 51% | TRPC6 act confirm inactive
CCN1CCN(c2nc3ccccc3nc2C(C#N)C(=O)OCc2ccccc2)CC1 (stereo unspecified)	TRPC6 inh -7.3 | TRPC4 spec 2 40% | TRPC4 spec -19% | HEK293 MPD ctr 2-1 inactive | HEK293 MPD ctr-1 -200% | TRPC6 block conf inactive | TRPC6 act confirm inactive
CCn1cc(CN2CCC(n3nccc3NC(=O)c3ccccc3C)CC2)cn1	none
COc1cc(C(=O)N2CCc3ccccc32)c([N+](=O)[O-])cc1OC	none
Cc1cc(Oc2ccc(-c3ccccc3)cc2)nc(N2CCOCC2)n1	none
Cc1nc2c(-c3ccccc3)cnn2c(N)c1-c1ccccc1	none
Cc1sc2c(c1C)C(=O)/C(=C\Nc1ccncc1)S(=O)(=O)N2C	none
CCOC(=O)c1c(CSc2ccccc2)n(C)c2cc(Br)c(OC)c(O)c12	none
COc1ccc2c(c1)c(C(=O)CN1CCc3ccccc3C1)c(C)n2C	TRPC6 inh -6.5 | HEK293 MPD ctr-2 -88% | HEK293 MPD ctr 2-2 inactive | TRPC4 ctr mod -16% | TRPC4/MOR inh 2 59% | TRPC6 block conf 44% | TRPC6 act confirm inactive
Cc1ccc(C(=O)Nc2cccc(N(C)S(C)(=O)=O)c2)cc1S(=O)(=O)Nc1ccccc1	TRPC6 inh -7.7 | TRPC4 spec 2 inactive | TRPC4 spec inactive | HEK293 MPD ctr 2-1 inactive | HEK293 MPD ctr-1 inactive | TRPC6 block conf inactive | TRPC6 act confirm inactive
Cc1ccc(OCCCc2c(C)n[nH]c2C)cc1	none

Screens from PubChem.
